Paper PMC9996623 (ACS Omega, 2023)

Legend:
[1] = biological target: HIV-1 integrase (Human immunodeficiency virus type 1 group M subtype B, UniProt P04585); test: HIV-1 integrase strand transfer; assay type: biochemical; conditions: for inhibition at 10 µM: read-out: %ST inhibition (percentage inhibition of strand transfer activity of integrase enzyme), 10 μM dose, WT (wild-type) integrase; for fold increase in %ST inhibition compared to 10a: versus 10a
[2] = tested on: TZM-bl cells; test: MTT cytotoxicity assay on TZM-bl cells; assay type: cell-based; conditions: IC50 values at 48 h, 3.125 to 200 μM
Method in brief: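 Medium with compound removed; MTT reagent (5 mg/mL) added for 4 h; formazan dissolved in DMSO with shaking; absorbance read at 570 nm against a 630 nm reference. Percent viability plotted versus concentration.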

inhibition at 10 µM [1] [%] | Structure (SMILES) | other results
48.3 | Cn1cc(-c2cc(C(F)(F)F)cc(C(F)(F)F)c2)c2ccc(Cl)nc21 [10f, 3-(3,5-Bis(trifluoromethyl)phenyl)-6-chloro-1-methyl-1H-pyrrolo[2,3-b]pyridine] | –
71 | Cn1cc(-c2ccc3c(c2)OCO3)c2ccc(-c3ccncc3)nc21 [11f, 3-(Benzo[d][1,3]dioxol-5-yl)-1-methyl-6-(pyridin-4-yl)-1H-pyrrolo[2,3-b]pyridine] | fold increase in %ST inhibition comparing 10h and 11f ([1]; 10 μM dose, versus 10h): ~1.3 fold; IC50 in TZM-bl [2]: minimal cytotoxicity
39.3 | COc1ccc(-c2ccc3c(-c4ccccc4)cn(C)c3n2)cc1 [11a, 6-(4-Methoxyphenyl)-1-methyl-3-phenyl-1H-pyrrolo[2,3-b]pyridine] | fold increase in %ST inhibition compared to 10a ([1]; 10 μM dose): ~2 fold
24.1 | COc1ccc(Cn2cc(-c3ccc4c(c3)OCO4)c3ccc(-c4ccc5ccccc5c4)nc32)cc1 [12b, 3-(Benzo[d][1,3]dioxol-5-yl)-1-(4-methoxybenzyl)-6-(naphthalen-2-yl)-1H-pyrrolo[2,3-b]pyridine] | –
14 | Cn1cc(-c2ccccc2)c2ccc(Cl)nc21 [10a, 6-Chloro-1-methyl-3-phenyl-1H-pyrrolo[2,3-b]pyridine] | –
36.4 | Cn1cc(-c2ccccc2)c2ccc(-c3cc(C(F)(F)F)cc(C(F)(F)F)c3)nc21 [11c, 6-(3,5-Bis(trifluoromethyl)phenyl)-1-methyl-3-phenyl-1H-pyrrolo[2,3-b]pyridine] | –
41.6 | Cn1cc(-c2ccccc2)c2ccc(-c3ccsc3)nc21 [11e, 1-Methyl-3-phenyl-6-(thiophen-3-yl)-1H-pyrrolo[2,3-b]pyridine] | –
51.7 | Cc1ccc(-c2ccc3c(-c4ccccc4)cn(C)c3n2)cc1 [11b, 1-Methyl-3-phenyl-6-(p-tolyl)-1H-pyrrolo[2,3-b]pyridine] | –
82 | Cc1nnc(C(=O)NC(C)(C)c2nc(C(=O)NCc3ccc(F)cc3)c(O)c(=O)n2C)o1 [RAL, Raltegravir, reference compound] | –
15.9 | COc1ccc(Cn2cc(-c3ccsc3)c3ccc(-c4ccncc4)nc32)cc1 [12a, 1-(4-Methoxybenzyl)-6-(pyridin-4-yl)-3-(thiophen-3-yl)-1H-pyrrolo[2,3-b]pyridine] | –
38.3 | Cn1cc(-c2ccc(F)cc2)c2ccc(Cl)nc21 [10e, 6-Chloro-3-(4-fluorophenyl)-1-methyl-1H-pyrrolo[2,3-b]pyridine] | –
19.4 | Cc1cccc(-c2cn(C)c3nc(Cl)ccc23)c1 [10c, 6-Chloro-1-methyl-3-(m-tolyl)-1H-pyrrolo[2,3-b]pyridine] | –
41 | Cc1ccc(-c2cn(C)c3nc(Cl)ccc23)cc1 [10b, 6-Chloro-1-methyl-3-(p-tolyl)-1H-pyrrolo[2,3-b]pyridine] | fold increase in %ST inhibition compared to 10a ([1]; 10 μM dose): ~3 fold
54 | Cn1cc(-c2ccc3c(c2)OCO3)c2ccc(Cl)nc21 [10h, 3-(Benzo[d][1,3]dioxol-5-yl)-6-chloro-1-methyl-1H-pyrrolo[2,3-b]pyridine] | –
72 | COc1ccc(-c2ccc3c(-c4ccc(F)cc4F)cn(C)c3n2)cc1 [11d, 3-(2,4-Difluorophenyl)-6-(4-methoxyphenyl)-1-methyl-1H-pyrrolo[2,3-b]pyridine] | –
56 | COc1ccc(-c2cn(C)c3nc(Cl)ccc23)cc1 [10d, 6-Chloro-3-(4-methoxyphenyl)-1-methyl-1H-pyrrolo[2,3-b]pyridine] | –
